Test results published in ChEMBL document CHEMBL5247578, “Effective synthesis of benzimidazoles-imidazo[1,2-a]pyrazine conjugates: A comparative study of mono-and bis-benzimidazoles for antitumor activity” (Eur J Med Chem, 2019).

Key:
[1] = test system: NCI-H522; assay: Growth inhibition against human NCI-H522 cells assessed as total growth inhibitory concentration incubated for 48 hrs by sulforhodamine B assay; format: functional
[2] = test system: SW-620; assay: Growth inhibition against human SW620 cells incubated for 48 hrs by sulforhodamine B assay; format: functional
[3] = test system: HCC 2998; assay: Growth inhibition against human HCC 2998 cells assessed as total growth inhibitory concentration incubated for 48 hrs by sulforhodamine B assay; format: functional
[4] = test system: RPMI-8226; assay: Antiproliferative activity against human RPMI-8226 cells assessed as cell growth at 0.00000001 M incubated for 48 hrs by SRB assay relative to control; format: functional; details: dose 10 nM, read-out: Activity
[5] = test system: T47D; assay: Growth inhibition against human T47D cells incubated for 48 hrs by sulforhodamine B assay; format: functional
[6] = test system: ACHN; assay: Antiproliferative activity against human ACHN cells assessed as cell growth inhibition by measuring lethal concentration incubated for 48 hrs by sulforhodamine B assay; format: functional; details: read-out: LC50 (the source's name)
[7] = test system: SW-620; assay: Antiproliferative activity against human SW620 cells assessed as cell growth inhibition by measuring lethal concentration incubated for 48 hrs by sulforhodamine B assay; format: functional; details: read-out: LC50 (the source's name)
In short: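 NCI-60 five-dose screen (10^-4 to 10^-8 M, 10-fold dilutions; DMSO stocks). Cells in RPMI 1640 with 5% FBS and 2 mM L-glutamine, preincubated 24 h, then exposed 48 h at 37 °C, 5% CO2. Fixed with cold TCA, stained with 0.4% SRB, absorbance read at 515 nm. Time-zero plates used as reference. LC50 taken from [(Ti-Tz)/Tz]×100 […].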

[8] = test system: SN12C; assay: Antiproliferative activity against human SN12C cells assessed as cell growth inhibition by measuring lethal concentration incubated for 48 hrs by sulforhodamine B assay; format: functional; details: read-out: LC50 (the source's name)
[9] = test system: SNB-19; assay: Antiproliferative activity against human SNB-19 cells assessed as cell growth at 0.0000001 M incubated for 48 hrs by SRB assay relative to control; format: functional; details: dose 100 nM, read-out: Activity
[10] = test system: ACHN; assay: Growth inhibition against human ACHN cells assessed as total growth inhibitory concentration incubated for 48 hrs by sulforhodamine B assay; format: functional
[11] = test system: NCI-H23; assay: Antiproliferative activity against human NCI-H23 cells assessed as cell growth at 0.00001 M incubated for 48 hrs by SRB assay relative to control; format: functional; details: read-out: Activity
[12] = test system: KM12; assay: Antiproliferative activity against human KM12 cells assessed as cell growth at 0.00001 M incubated for 48 hrs by SRB assay relative to control; format: functional; details: read-out: Activity
[13] = test system: T47D; assay: Antiproliferative activity against human T47D cells assessed as cell growth at 0.0000001 M incubated for 48 hrs by SRB assay relative to control; format: functional; details: dose 100 nM, read-out: Activity
[14] = test system: RXF 393; assay: Antiproliferative activity against human RXF 393 cells assessed as cell growth at 0.0001 M incubated for 48 hrs by SRB assay relative to control; format: functional; details: read-out: Activity
[15] = test system: Calf thymus DNA; assay: Binding affinity to calf thymus DNA assessed as DNA intercalation by measuring change in melting temperature at 10 uM by thermal denaturation assay; format: nucleic-acid assay; details: Bos taurus
[16] = test system: HEK293; assay: Cytotoxicity against human HEK293 cells assessed as reduction in cell viability at 0.00001 M incubated for 48 hrs by MTT colorimetric assay relative to control; format: toxicity, cell-based; details: hek293, 48 h, 10 µM
[17] = test system: SN12C; assay: Antiproliferative activity against human SN12C cells assessed as cell growth at 0.00000001 M incubated for 48 hrs by SRB assay relative to control; format: functional; details: dose 10 nM, read-out: Activity
[18] = test system: COLO 205; assay: Antiproliferative activity against human COLO 205 cells assessed as cell growth at 0.00000001 M incubated for 48 hrs by SRB assay relative to control; format: functional; details: dose 10 nM, read-out: Activity
In short: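 NCI-60 five-dose screen over 10^-4–10^-8 M (10-fold dilutions). Cells grown in RPMI 1640 with 5% FBS and 2 mM L-glutamine, seeded at 5,000–40,000 cells/well and preincubated 24 h. Drug from DMSO stock, 48 h at 37 °C, 5% CO2. Adherent cells TCA-fixed and stained with 0.4% SRB; A515 read. Percent growth = (Ti−Tz)/(C−Tz)×100, or (Ti−Tz)/Tz×100 when Ti<Tz.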

[19] = test system: KM12; assay: Growth inhibition against human KM12 cells assessed as total growth inhibitory concentration incubated for 48 hrs by sulforhodamine B assay; format: functional
[20] = test system: UACC-62; assay: Antiproliferative activity against human UACC-62 cells assessed as cell growth at 0.0000001 M incubated for 48 hrs by SRB assay relative to control; format: functional; details: dose 100 nM, read-out: Activity
[21] = test system: HOP-92; assay: Antiproliferative activity against human HOP-92 cells assessed as cell growth inhibition by measuring lethal concentration incubated for 48 hrs by sulforhodamine B assay; format: functional; details: read-out: LC50 (the source's name)
[22] = test system: NCI/ADR-RES; assay: Antiproliferative activity against human NCI/ADR-RES cells assessed as cell growth at 0.0000001 M incubated for 48 hrs by SRB assay relative to control; format: functional; details: dose 100 nM, read-out: Activity
[23] = test system: SNB-75; assay: Growth inhibition against human SNB-75 cells assessed as total growth inhibitory concentration incubated for 48 hrs by sulforhodamine B assay; format: functional
[24] = test system: SF-539; assay: Antiproliferative activity against human SF-539 cells assessed as cell growth at 0.00001 M incubated for 48 hrs by SRB assay relative to control; format: functional; details: read-out: Activity
[25] = test system: OVCAR-8; assay: Antiproliferative activity against human OVCAR-8 cells assessed as cell growth inhibition by measuring lethal concentration incubated for 48 hrs by sulforhodamine B assay; format: functional; details: read-out: LC50 (the source's name)
[26] = test system: IGROV-1; assay: Antiproliferative activity against human IGROV-1 cells assessed as cell growth at 0.0000001 M incubated for 48 hrs by SRB assay relative to control; format: functional; details: dose 100 nM, read-out: Activity
[27] = test system: SK-OV-3; assay: Antiproliferative activity against human SK-OV-3 cells assessed as cell growth at 0.0000001 M incubated for 48 hrs by SRB assay relative to control; format: functional; details: dose 100 nM, read-out: Activity
[28] = test system: M14; assay: Antiproliferative activity against human M14 cells assessed as cell growth at 0.000001 M incubated for 48 hrs by SRB assay relative to control; format: functional; details: read-out: Activity
[29] = test system: OVCAR-3; assay: Growth inhibition against human OVCAR-3 cells incubated for 48 hrs by sulforhodamine B assay; format: functional
[30] = test system: Hs-578T; assay: Antiproliferative activity against human Hs-578T cells assessed as cell growth at 0.00000001 M incubated for 48 hrs by SRB assay relative to control; format: functional; details: dose 10 nM, read-out: Activity
In short: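 NCI-60 five-dose mode, 10^-4 to 10^-8 M in 10-fold steps. RPMI 1640, 5% FBS, 2 mM L-glutamine; 24 h preincubation, then 48 h drug exposure at 37 °C. Stocks in DMSO at 400× the top concentration, diluted in medium with gentamicin. TCA fixation, SRB staining, absorbance at 515 nm. Percent growth from time-zero (Tz), control (C) and test (Ti) readings.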

[31] = test system: A549; assay: Antiproliferative activity against human A549 cells assessed as cell growth inhibition by measuring lethal concentration incubated for 48 hrs by sulforhodamine B assay; format: functional; details: read-out: LC50 (the source's name)
[32] = test system: NCI-H322M; assay: Antiproliferative activity against human NCI-H322M cells assessed as cell growth at 0.00001 M incubated for 48 hrs by SRB assay relative to control; format: functional; details: read-out: Activity
[33] = test system: SF-295; assay: Antiproliferative activity against human SF-295 cells assessed as cell growth at 0.0001 M incubated for 48 hrs by SRB assay relative to control; format: functional; details: read-out: Activity

SMILES: c1ccc(Cn2cnc3ccc(-c4nc(-c5ccc6c(c5)ncn6C5CCCCC5)cn5ccnc45)cc32)cc1
- TGI [1]: 5.09 µM
- GI50 [2]: 3.4 µM
- TGI [3]: 3.41 µM
- growth at 0.01 µM [4]: 108%
- GI50 [5]: 1.49 µM
- CC50 [6]: > 100 µM
- CC50 [7]: > 100 µM
- CC50 [8]: > 100 µM
- growth at 0.1 µM [9]: 103%
- TGI [10]: > 100 µM
- growth at 10 µM [11]: -46%
- growth at 10 µM [12]: -41%
- growth at 0.1 µM [13]: 95%
- growth at 100 µM [14]: -33%
- ΔTm [15]: 12 °C
- Activity [16]: 14.53%
- growth at 0.01 µM [17]: 102%
- growth at 0.01 µM [18]: 95%
- TGI [19]: 4.93 µM
- growth at 0.1 µM [20]: 90%
- CC50 [21]: 5.5 µM
- growth at 0.1 µM [22]: 97%
- TGI [23]: 2.89 µM
- growth at 10 µM [24]: -75%
- CC50 [25]: > 100 µM
- growth at 0.1 µM [26]: 93%
- growth at 0.1 µM [27]: 95%
- growth at 1 µM [28]: 65%
- GI50 [29]: 2.27 µM
- growth at 0.01 µM [30]: 99%
- CC50 [31]: > 100 µM
- growth at 10 µM [32]: 8%
- growth at 100 µM [33]: -38%

SMILES: COc1ccc(-c2cn3ccnc3c(-c3ccc4ncn(C5CCCCC5)c4c3)n2)cc1
- TGI [1]: 6.15 µM
- GI50 [2]: 0.734 µM
- TGI [3]: > 100 µM
- growth at 0.01 µM [4]: 104%
- GI50 [5]: 0.76 µM
- CC50 [6]: > 100 µM
- CC50 [7]: > 100 µM
- CC50 [8]: > 100 µM
- growth at 0.1 µM [9]: 108%
- TGI [10]: > 100 µM
- growth at 10 µM [11]: 13%
- growth at 10 µM [12]: 5%
- growth at 0.1 µM [13]: 86%
- growth at 100 µM [14]: 19%
- ΔTm [15]: 22 °C
- Activity [16]: 16.51%
- growth at 0.01 µM [17]: 97%
- growth at 0.01 µM [18]: 96%
- TGI [19]: > 100 µM
- growth at 0.1 µM [20]: 90%
- CC50 [21]: > 100 µM
- growth at 0.1 µM [22]: 94%
- TGI [23]: > 100 µM
- growth at 10 µM [24]: -53%
- CC50 [25]: > 100 µM
- growth at 0.1 µM [26]: 90%
- growth at 0.1 µM [27]: 88%
- growth at 1 µM [28]: 38%
- GI50 [29]: 0.411 µM
- growth at 0.01 µM [30]: 106%
- CC50 [31]: > 100 µM
- growth at 10 µM [32]: 53%
- growth at 100 µM [33]: 2%
